Data taken from PMC2645920 (Journal of the American Chemical Society, 2008).

Assays:
Dynamic light scattering = format: physicochemical; conditions: 750 μM in 1X PBS
Outline: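 Test compound dissolved in 1X PBS (pH 7.2), pre-filtered, and read at 22 °C with a 25 mW, 750 nm laser and a 90° detector. Detergent runs added 0.01% Triton-X 100. Each sample got ten repeat measurements, filtered on sum of squares and baseline error. Hr was derived by regularization from the autocorrelation decay. Intensity (kcps) is the mean of three or more measurements, compared with buffer.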

[1] = tested on: (CUG)109 RNA – MBNL1 protein interaction; assay: Enzyme Fragment Complementation; format: biochemical; conditions: EFC assay, immobilized (CUG)109 RNA, PL-MBNL1
[2] = molecular target: 5′-FAM-CCG-(CUG)10-CGG-3′ RNA (Seq. A); assay: Fluorescence titration; format: binding; conditions: FT
[3] = molecular target: HIV-1 frameshift stimulatory sequence (FSS) RNA hairpin (Seq. F); assay: Fluorescence titration; format: binding; conditions: FT

For Nc1c(/N=N/c2ccc(-c3ccc(/N=N/c4cc(S(=O)(=O)O)c5ccccc5c4N)cc3)cc2)cc(S(=O)(=O)O)c2ccccc12 [Congo Red], the “Hr (hydrodynamic radius)” value (Dynamic light scattering; pH 7.2) was 69.25 nm, the Intensity (Dynamic light scattering; pH 7.2) was 242±10 kcps and the “Hr (hydrodynamic radius)” value (Dynamic light scattering; pH 7.2 + Triton-X 100 (0.01%)) was 40.72 nm. It also gave an Intensity (Dynamic light scattering; pH 7.2 + Triton-X 100 (0.01%)) of 190±24 kcps.

With (Quin-Cys-Pro-Phe)2 [Compound 5-5] the “Inhibitory effect on (CUG)n – MBNL1 interaction” value [1] was “do not show any inhibitory effect”, the Kd [2] was over 40 µM and the Kd [3] was 0.35 ± 0.11 µM.
